Experimental data: ChEMBL document CHEMBL1641561, “Evaluation of hadacidin analogues” (Bioorg Med Chem Lett, 2011)
Activity calls are given as the source filed them. The calls are words filed in the database; no cut-off is given here.

Experiments:
[1] = Inhibition of adenylosuccinate synthase at 1:1 aspartate to compound ratio
[2] = Inhibition of adenylosuccinate synthase at 5:1 aspartate to compound ratio
[3] = Inhibition of adenylosuccinate synthase at 10 mM
In short: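 Recombinant His-tagged AdSS (pMOB45 in E. coli BL21(DE3), IPTG-induced at 18 °C, IMAC-purified); 2.0 µg per 100 µl reaction in 20 mM Hepes pH 7.5, 50 µM IMP, 25 µM GTP, 500 µM MgCl2, 10 mM test compound. Started at room temperature with 100 or 500 µM aspartate, frozen after 5 min. Adenylosuccinate quantified by HPLC (266 nm, pH 4.4 phosphate/PIC A/methanol), peak areas over three runs.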

Row | Compound | inhibition [1] | inhibition [2] | inhibition ([1]; concentration not given here) [%] | inhibition ([2]; concentration not given here) [%] | inhibition [3]
1 | CCC(C)C(C(=O)O)N(O)C=O (centres undefined) | Active | inactive | – | – | –
2 | CC(C(=O)O)N(O)C=O (centres undefined) | – | – | 90 | 50 | –
3 | CC(CCC(=O)O)N(O)C=O (centres undefined) | inactive | inactive | – | – | –
4 | CCC(C(=O)O)N(O)C=O (centres undefined) | Active | inactive | – | – | –
5 | O=CN(O)C(CC(=O)O)C(=O)O (centres undefined) | – | – | 30 | – | –
6 | O=C(O)CCCNO | inactive | inactive | – | – | –
7 | O=CN(O)CCC(=O)O | inactive | inactive | – | – | –

The next lines start with the values.

Row | inhibition [1] | inhibition [2] | inhibition ([1]; concentration not given here) [%] | inhibition ([2]; concentration not given here) [%] | inhibition [3] | Compound
8 | inactive | inactive | – | – | – | CC(CCC(=O)O)NO (centres undefined)
9 | inactive | inactive | – | – | – | O=CN(O)CCCCC(=O)O
10 | inactive | inactive | – | – | – | O=CN(O)CCCC(=O)O
11 | inactive | inactive | – | – | – | O=C(O)CNO
12 | inactive | – | – | 80 | Active | O=CN(O)CC(=O)O
13 | Active | inactive | – | – | – | CCCC(C(=O)O)N(O)C=O (centres undefined)
14 | – | – | 60 | – | – | O=CN(O)C(CCC(=O)O)C(=O)O (centres undefined)
15 | inactive | inactive | – | – | – | O=C(O)CCNO
